Measured values taken from ChEMBL document CHEMBL3994624, “Antimalarial Pyrido[1,2-a]benzimidazoles: Lead Optimization, Parasite Life Cycle Stage Profile, Mechanistic Evaluation, Killing Kinetics, and in Vivo Oral Efficacy in a Mouse Model” (J Med Chem, 2017).
Converted amounts (≈) assume the structure as drawn. The source made the active and inactive calls. No cut-off for these calls is given here.

How the values were obtained:
[1] = test system: Plasmodium berghei; assay: Antimalarial activity against GFP-fused Plasmodium berghei ANKA infected in mouse assessed as mouse mean survival days at 3 mg/kg, po administered once daily for 4 days; assay type: functional
Outline: (§1)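 P. berghei-infected mice (n=3 per dose) dosed orally once daily on 4 consecutive days at 4, 24, 48 and 72 h after infection; compound in 90/10 Tween80/ethanol (v/v) diluted 10-fold with water. Read-outs were % parasitemia reduction, mean survival time in days and cure; mice with <40% parasitemia reduction euthanized on day 4.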

[2] = test system: Plasmodium berghei; assay: Antimalarial activity against GFP-fused Plasmodium berghei ANKA infected in mouse assessed as reduction in parasitemia at 50 mg/kg, po administered once daily for 4 days by flow cytometry relative to control; assay type: functional; parameters: scale not given: the % may be the effect or the level left
Outline: (§2)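 P. berghei-infected mice, 3 per group. Compound formulated in 90/10 Tween80/ethanol (v/v), diluted 10-fold with water, given orally once daily at 4, 24, 48 and 72 h post-infection. Outcomes: % parasitemia reduction versus untreated control, mean survival days, and cured/infected. Mice with <40% reduction euthanized on day 4.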

[3] = test system: Plasmodium berghei; assay: Antimalarial activity against GFP-fused Plasmodium berghei ANKA infected in mouse assessed as reduction in parasitemia at 3 mg/kg, po administered once daily for 4 days by flow cytometry relative to control; assay type: functional; parameters: scale not given: the % may be the effect or the level left; outline: as §2
[4] = test system: Plasmodium berghei; assay: Antimalarial activity against GFP-fused Plasmodium berghei ANKA infected in mouse assessed as reduction in parasitemia at 25 mg/kg, po administered once daily for 4 days by flow cytometry relative to control; assay type: functional; parameters: scale not given: the % may be the effect or the level left
[5] = test system: Plasmodium berghei; assay: Antimalarial activity against GFP-fused Plasmodium berghei ANKA infected in mouse assessed as reduction in parasitemia at 12.5 mg/kg, po administered once daily for 4 days by flow cytometry relative to control; assay type: functional; parameters: scale not given: the % may be the effect or the level left
[6] = test system: Plasmodium berghei; assay: Antimalarial activity against GFP-fused Plasmodium berghei ANKA infected in mouse assessed as mouse mean survival days at 6 mg/kg, po administered once daily for 4 days; assay type: functional
[7] = test system: Plasmodium berghei; assay: Antimalarial activity against GFP-fused Plasmodium berghei ANKA infected in mouse assessed as mouse mean survival days at 50 mg/kg, po administered once daily for 4 days; assay type: functional; outline: as §1
[8] = test system: Plasmodium berghei; assay: Antimalarial activity against GFP-fused Plasmodium berghei ANKA infected in mouse assessed as reduction in parasitemia at 6 mg/kg, po administered once daily for 4 days by flow cytometry relative to control; assay type: functional; parameters: scale not given: the % may be the effect or the level left
[9] = test system: Plasmodium berghei; assay: Antimalarial activity against GFP-fused Plasmodium berghei ANKA infected in mouse assessed as mouse mean survival days at 25 mg/kg, po administered once daily for 4 days; assay type: functional
[10] = test system: Plasmodium berghei; assay: Antimalarial activity against GFP-fused Plasmodium berghei ANKA infected in mouse assessed as mouse mean survival days at 12.5 mg/kg, po administered once daily for 4 days; assay type: functional
[11] = test system: Plasmodium berghei; assay: Antimalarial activity against GFP-fused Plasmodium berghei ANKA infected in mouse assessed as protection against parasitemia at 30 mg/kg, po administered once daily for 4 days measured 30 days post infection by light microscopy; assay type: functional, organism-based; outline: as §2
[12] = test system: Plasmodium falciparum; assay: Anti-plasmodial activity against chloroquine-sensitive Plasmodium falciparum NF54 late 4/5 stage gametocytes assessed as reduction in ATP levels after 24 hrs by BacTiter-Glo reagent based bioluminescence assay; assay type: functional; settings: NF54, 24 h
[13] = Kinetic solubility of the compound in FaSSIF at pH 6.5 after 2 hrs by shake flask method; assay type: physicochemical; settings: read-out: Kinetic_solubility
[14] = test system: Plasmodium berghei; assay: Antimalarial activity against GFP-fused Plasmodium berghei ANKA infected in mouse assessed as protection against parasitemia at 50 mg/kg, po administered once daily for 4 days measured 30 days post infection by light microscopy; assay type: functional, organism-based; outline: as §2
[15] = test system: Plasmodium falciparum; assay: Ratio of IC50 for chloroquine-sensitive Plasmodium falciparum NF54 early 2/3 stage gametocytes to IC50 for chloroquine-sensitive Plasmodium falciparum NF54 late 4/5 stage gametocytes; assay type: functional
Outline: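 Early (stage II/III) and late (stage IV/V) gametocytes tested in parallel luciferase reporter assays; stage preference = EG IC50/LG IC50.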

[16] = test system: Mus musculus; assay: AUC (0 to infinity) in C57/Bl6 mouse at 2.5 mg/kg, iv by LC-MS method; assay type: ADME, organism-based; parameters: dose 2.5 mg/kg, time infinity, route intravenous; settings: in vivo
Outline: (§3)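 Mice (n=3) given a single intravenous dose of 2.5 mg/kg in dimethylacetamide:polyethylene glycol:propylene glycol/ethanol (4:1) at 1:3:6; 24 h sampling. Parameters were fitted by nonlinear mixed-effects two-compartment model with first-order elimination.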

[17] = test system: Plasmodium berghei; assay: Antimalarial activity against GFP-fused Plasmodium berghei ANKA infected in mouse assessed as protection against parasitemia at 10 mg/kg, po administered once daily for 4 days measured 30 days post infection by light microscopy; assay type: functional, organism-based; outline: as §2
[18] = test system: Plasmodium berghei; assay: Antimalarial activity against GFP-fused Plasmodium berghei ANKA infected in mouse assessed as protection against parasitemia at 3 mg/kg, po administered once daily for 4 days measured 30 days post infection by light microscopy; assay type: functional, organism-based; outline: as §2
[19] = Tmax in C57/Bl6 mouse at 10 mg/kg, po administered via gavage by LC-MS method; assay type: ADME, organism-based; settings: in vivo
Outline: (§4)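 Mice (n=3) given a single oral dose of 10 mg/kg as a suspension in […] HPMC; plasma sampled over 24 h. Parameters were estimated by nonlinear mixed-effects modelling with a two-compartment disposition model, first-order absorption and elimination.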

[20] = test system: Mus musculus; assay: AUC (0 to infinity) in C57/Bl6 mouse at 10 mg/kg, po administered via gavage by LC-MS method; assay type: ADME, organism-based; parameters: dose 10 mg/kg, route oral, time infinity; settings: in vivo; outline: as §4
[21] = Half life in C57/Bl6 mouse at 10 mg/kg, po administered via gavage by LC-MS method; assay type: ADME, organism-based; settings: in vivo; outline: as §4
[22] = test system: Plasmodium falciparum; assay: Ratio of IC50 for chloroquine-sensitive Plasmodium falciparum NF54 after 24 hrs to IC50 for chloroquine-sensitive Plasmodium falciparum NF54 after 72 hrs; assay type: functional
[23] = Clearance in C57/Bl6 mouse at 2.5 mg/kg, iv by LC-MS method; assay type: ADME, organism-based; settings: in vivo; outline: as §3
[24] = test system: Plasmodium berghei; assay: Antimalarial activity against GFP-fused Plasmodium berghei ANKA infected in mouse assessed as reduction in parasitemia at 30 mg/kg, po administered once daily for 4 days by flow cytometry relative to control; assay type: functional; parameters: scale not given: the % may be the effect or the level left; outline: as §2
[25] = test system: Plasmodium berghei; assay: Antimalarial activity against GFP-fused Plasmodium berghei ANKA infected in mouse assessed as mouse mean survival days at 30 mg/kg, po administered once daily for 4 days; assay type: functional; outline: as §1
[26] = test system: Plasmodium berghei; assay: Antimalarial activity against GFP-fused Plasmodium berghei ANKA infected in mouse assessed as reduction in parasitemia at 10 mg/kg, po administered once daily for 4 days by flow cytometry relative to control; assay type: functional; parameters: scale not given: the % may be the effect or the level left; outline: as §2
[27] = Selectivity index, ratio of IC50 for CHO cells to IC50 for chloroquine-sensitive Plasmodium falciparum NF54; assay type: toxicity; settings: hamster, read-out: Ratio IC50
Outline: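 Selectivity index = IC50 CHO / IC50 PfNF54.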

[28] = Cmax in C57/Bl6 mouse at 10 mg/kg, po administered via gavage by LC-MS method; assay type: ADME, organism-based; parameters: dose 10 mg/kg, route oral; settings: in vivo; outline: as §4
[29] = Oral bioavailability in C57/Bl6 mouse at 10 mg/kg administered via gavage by LC-MS method; assay type: ADME, organism-based; settings: in vivo; outline: as §4
[30] = test system: Huh-7; assay: Cytotoxicity against human HuH7 cells at 1 to 10 uM after 48 hrs by Alamarblue assay; assay type: cell-based; settings: huh-7, 48 h
[31] = test system: CHO; assay: Cytotoxicity against CHO cells after by MTT assay; assay type: cell-based; settings: Cricetulus griseus
[32] = test system: Plasmodium falciparum; assay: Anti-plasmodial activity against multidrug resistant Plasmodium falciparum K1 by [3H]-hypoxanthine incorporation assay; assay type: functional
Outline: (§5)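 P. falciparum asexual blood-stage growth inhibition by [3H]hypoxanthine incorporation; chloroquine and artesunate run as reference drugs in every experiment; IC50 given as mean of ≥2 independent experiments.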

[33] = Half life in C57/Bl6 mouse at 2.5 mg/kg, iv by LC-MS method; assay type: ADME, organism-based; settings: in vivo; outline: as §3
[34] = Metabolic stability in Balb/c mouse liver microsomes assessed as compound remaining at 1 uM in presence of NADPH after 30 mins by LC-MS/MS analysis; assay type: ADME, microsome; settings: read-out: Stability
Outline: (§6)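 Mouse and human liver microsomes; % compound remaining after 30 min.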

[35] = Volume of distribution in C57/Bl6 mouse at 2.5 mg/kg, iv by LC-MS method; assay type: ADME, organism-based; settings: in vivo; outline: as §3
[36] = Metabolic stability in human liver microsomes assessed as compound remaining at 1 uM in presence of NADPH after 30 mins by LC-MS/MS analysis; assay type: ADME, microsome; settings: read-out: Stability; outline: as §6
[37] = test system: Plasmodium berghei; assay: Antimalarial activity against GFP-fused Plasmodium berghei ANKA infected in mouse assessed as mouse mean survival days at 10 mg/kg, po administered once daily for 4 days; assay type: functional; outline: as §1
[38] = test system: Plasmodium falciparum; assay: Anti-plasmodial activity against chloroquine-sensitive Plasmodium falciparum NF54 by [3H]-hypoxanthine incorporation assay; assay type: functional; outline: as §5
[39] = test system: Plasmodium berghei; assay: Antimalarial activity against GFP-fused Plasmodium berghei ANKA liver stage infected in HuH7 cells pretreated for 1 hr followed by parasite infection at 1 uM after 48 hrs by luciferase reporter gene assay; assay type: functional, cell-based
[40] = test system: Ferriprotoporphyrin IX; assay: Inhibition of beta hematin formation in ring stage of chloroquine-sensitive Plasmodium falciparum NF54 assessed as decrease in haemozoin level at 0.5 to 3 times IC50 after 36 hrs by UV-vis spectra analysis
Outline: (§7)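 Synchronized ring-stage parasites treated with increasing drug concentrations, then cellular fractionation. Free haem and haemozoin quantified as iron (fg/cell) and compared with untreated control; significance by p-values; parasite survival overlaid.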

[41] = test system: Ferriprotoporphyrin IX; assay: Inhibition of beta hematin formation in water/NP40/DMSO solution after 5 hrs
[42] = test system: Plasmodium berghei; assay: Antimalarial activity against GFP-fused Plasmodium berghei ANKA liver stage infected in HuH7 cells pretreated for 1 hr followed by parasite infection after 48 hrs by luciferase reporter gene assay; assay type: functional, cell-based; settings: Huh-7
[43] = test system: Ferriprotoporphyrin IX; assay: Inhibition of beta hematin formation in ring stage of chloroquine-sensitive Plasmodium falciparum NF54 assessed as increase in free heme level at 0.5 to 3 times IC50 after 36 hrs by UV-vis spectra analysis; outline: as §7

CCNCCNc1cc(-c2ccc(C(F)(F)F)cc2)c(C#N)c2nc3ccccc3n12.Cl
MSD [1]: 4 days | Activity [2]: 96% | Activity [3]: <40% | Activity [4]: 96% | Activity [5]: 81% | MSD [6]: 7 days | MSD [7]: 14 days | Activity [8]: 38% | MSD [9]: 14 days | MSD [10]: 14 days

CCNCCNc1cc(-c2ccc(C(F)(F)F)cc2)c(C#N)c2nc3cc(Cl)c(Cl)cc3n12
MSD [1]: 17 days | Activity [11]: Active | IC50 [12]: 720 nM | solubility kinetic at 2 h [13]: 10 µM (≈ 4.92 µg/mL) | Activity [14]: Active | Ratio IC50 [15]: 1.2 | AUC [16]: 4.27 µM·h | Activity [2]: 98% | Activity [17]: inactive | Activity [18]: inactive | Tmax [19]: 10 h | AUC [20]: 2.63 µM·h | half-life [21]: 15 h | Activity [3]: 99.5% | Ratio IC50 [22]: 1.5 - 2 | clearance [23]: 21 mL/min/kg | Activity [24]: 99.7% | MSD [7]: 30 days | MSD [25]: 30 days | Activity [26]: 99.6% | selectivity ratio [27]: 188 | Cmax [28]: 70 nM | bioavailability [29]: < 15% | Activity [30]: Non-Toxic | IC50 [31]: 3390 nM | IC50 [32]: 20 nM | half-life [33]: 15 h | remaining at 0.5 h, 1 µM [34]: 81% | Vd [35]: 26 L/kg | remaining at 0.5 h, 1 µM [36]: 95% | MSD [37]: 18 days | IC50 [38]: 20 nM

N#Cc1c(-c2ccc(C(F)(F)F)cc2)c(F)c(NCCN2CCC(O)C2)n2c1nc1ccccc12 (stereo not given)
Activity [39]: Active | solubility kinetic at 2 h [13]: 80 µM (≈ 38.7 µg/mL) | inhibition [40]: inactive | IC50 [41]: 120000 nM | IC50 [42]: 1420 nM | Ratio IC50 [22]: 22 | selectivity ratio [27]: 1080 | Activity [30]: Non-Toxic | IC50 [31]: 206000 nM | IC50 [32]: 170 nM | remaining at 0.5 h, 1 µM [34]: 37% | IC50 [38]: 190 nM | inhibition [43]: inactive
